Compound activity (PubChem BioAssay)
Only some compounds are listed: those with a hit (about 2.3% of all), similar ones and a draw of the others.
OXTR potentiate: human OXTR potentiators, primary screen, fluorescence, CHO-OTR cells, Fluo-8 calcium; Oxytocin receptor (Homo sapiens), P30559; AID 2445, 2010; Fluo-8 calcium fluorescence, potentiator mode; 0% = oxytocin EC15, 100% = EC100; 320,000 compounds, 0.061% hits; activation, % at 3 µM;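 active = activation above that plate's cutoff, the mean activation of tested compounds plus 3 SD, cut at about 6.6% in these data, passing the limit was not always enough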;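 note: 100% uses oxytocin at 75 nM as the full agonist control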
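System: human OTR in CHO cells; Also added: sub-maximal oxytocin, roughly EC15; Timing: compound 6 min at room temperature before oxytocin, 100 s read; Technique: Fluo-8 intracellular calcium fluorescence, ex 470-495, em 515-575 nm; Controls: oxytocin EC15 low and EC100 high; Replication: singlicate.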
TAAR1 antagonist: human TAAR1 antagonists, primary screen, Fluo-8 calcium fluorescence, CHO RD-HGA16 cells; Trace amine-associated receptor 1 (Homo sapiens), Q96RJ0; 360,000 compounds, 1.5% hits; inhibition, % at 3 µM; antagonist;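 active = inhibition above a per-plate cutoff, the mean inhibition of test compounds on that plate plus 3 SD, cut at about 49% in these data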;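 note: 0% = DMSO plus EC80 beta-PEA response and 100% = DMSO alone without agonist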
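Test system – hTAAR1-expressing CHO RD-HGA16 cells, Gα16-coupled · Reagent – β-PEA at EC80 concentration, post-compound challenge · Compound dosing – 3 µM, single point · Timing – 140 s kinetic read after compound, 140 s after agonist · Detection – Fluo-8 intracellular calcium dye fluorescence, real-time kinetic reads · Control set – DMSO and EC80 PEA controls · Repeats – n of 1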
TAAR1 agonist: human TAAR1 agonists, primary screen, Fluo-8 calcium fluorescence, CHO RD-HGA16 cells; Trace amine-associated receptor 1 (Homo sapiens), Q96RJ0; vehicle wells 0%, saturating PEA agonist 100%; activation, % at 3 µM; 360,000 compounds, 0.99% hits; AID 624467, 2012;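 active = activation above the mean activation of all test compounds in the run plus 3 SD, cut at about 38% in these data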
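System: CHO-derived RD-HGA16 cells with stable Gα16 and human TAAR1. Times: 17-24 h plating, Fluo-8 75 min 37 °C, 30 min RT. Measured by: calcium-sensitive Fluo-8 signal, excitation 470-495, emission 515-575 nm. Read-out basis: % activation relative to PEA EC100 response. Control set: DMSO and PEA EC100. Repeats: no replicates (n 1).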
V1aR counter: agonists of human V1a receptor, primary screen, counter-screen for OXTR agonist project, fluorescence, CHO-V1R cells; Vasopressin V1a receptor (Homo sapiens), P37288; Fluo-8 calcium fluorescence, agonist mode; 0% DMSO, 100% 3 nM vasopressin; activation, % at 3 µM; 320,000 compounds, 0.25% hits; AID 2797, 2010;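 active = activation above the mean activation of all tested compounds plus 3 SD, per screening run, cut at about 20% in these data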;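 note: signal is peak over basal fluorescence ratio across a 100 second FLIPR read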
Target sequence (P37288 whole entry, looked up): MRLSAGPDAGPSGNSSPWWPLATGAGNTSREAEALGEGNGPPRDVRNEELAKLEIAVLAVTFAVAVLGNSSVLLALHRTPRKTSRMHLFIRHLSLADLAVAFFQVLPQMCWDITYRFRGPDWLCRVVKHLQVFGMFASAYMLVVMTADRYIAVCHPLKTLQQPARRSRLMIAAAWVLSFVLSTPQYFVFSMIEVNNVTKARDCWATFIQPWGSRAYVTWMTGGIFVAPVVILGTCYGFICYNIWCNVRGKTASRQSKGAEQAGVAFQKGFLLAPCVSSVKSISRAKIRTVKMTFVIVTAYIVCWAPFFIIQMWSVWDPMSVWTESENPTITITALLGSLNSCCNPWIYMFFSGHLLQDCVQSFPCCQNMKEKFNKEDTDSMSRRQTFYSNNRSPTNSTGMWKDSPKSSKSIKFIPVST
OXTR agonist: human OXTR agonists, primary screen, fluorescence, CHO-OTR cells, Fluo-8 calcium; Fluo-8 calcium fluorescence; normalized: DMSO 0%, oxytocin 100%; activation, % at 3 µM; 320,000 compounds, 0.32% hits; AID 2435, 2010;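 active = activation above the mean of all tested compounds plus 3 SD, cutoff set per screening run, cut at about 20% in these data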;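 note: peak over basal fluorescence ratio from a 100 s FLIPR kinetic read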
An asterisk follows results filed as active; . = no result given.

SMILES | OXTR potentiate | TAAR1 antagonist | TAAR1 agonist | V1aR counter | OXTR agonist
Cc1ccc(S(=O)(=O)Nc2nc(CN3CCOCC3)nc3sc(C(=O)O)c(C)c23)cc1 | . | -21 | 1 | . | .
CC(C)C[C@H]1CN([C@@H](Cc2ccccc2)CN2CCC[C@H]2CN2C(=O)C(=O)NC[C@@H]2Cc2ccccc2)C(=O)C(=O)N1CC1CCCCCC1 | . | -8 | -1 | . | .
O=C1C(Oc2ccccc2)C(c2cccs2)N1Cc1ccc2c(c1)OCO2 (centres undefined) | -9 | 36 | 14 | 3 | 1
Cc1ccc(NC(=O)CNc2cc(S(=O)(=O)N3CCOCC3)ccc2N2CCOCC2)cc1S(=O)(=O)N(C)C | -5 | -12 | 2 | -1 | 0
CCCCNc1cccc2c1S(=O)(=O)N[C@H](CC(C)C)CO2 | . | -12 | -2 | . | .
COc1ccnc(Oc2ccccc2)c1C(=O)N/C=N/OCc1ccccc1F | -8 | 49* | 22 | 5 | 3
CCOC(=O)C1=C(COC(=O)COc2ccccc2C#N)NC(=O)NC1C (centres undefined) | -3 | -17 | 4 | 0 | 0
CCc1c(-c2cccc(F)c2)ncn1CCc1ccccc1OC | . | -20 | 6 | . | .
COc1ccc2cnn(-c3ccc(OC(F)(F)F)cc3)c(=O)c2c1OC | -3 | -5 | 3 | 1 | -3
COc1ccc(-n2nc(C(=O)NCC(=O)N(C)Cc3ccccc3)c3ccccc3c2=O)cc1OC | -1 | 49* | 9 | -1 | -2
COc1ccc(NC(=O)c2ccccc2SCc2ccccc2)cc1 | . | 11 | 1 | . | .
Cc1ccc(NC(=O)c2ccc(NCCCN3CCOCC3)c([N+](=O)[O-])c2)cc1Cl | -6 | 6 | 1 | 2 | 3
N#Cc1[nH]nc2nc[nH]c(=O)c12 | . | 1 | 1 | . | .
CCCc1nc2ccccc2c(C(=O)OCC(=O)Nc2cccc(S(=O)(=O)N3CCOCC3)c2)c1CC | -17 | 52* | 3 | 4 | -1
C#Cc1cccc(Nc2nc(NCCOC)nc3ccsc23)c1 | . | 57* | 9 | . | .
CCC(CC)COC(=O)C1=C(C)NC(=O)NC1c1cccc([N+](=O)[O-])c1 (centres undefined) | -2 | -27 | 0 | 5 | -2
COc1ccc(Cc2nc3ccc(C(=O)NCC4COCCO4)cc3o2)cc1OC (centres undefined) | -9 | -14 | 2 | 4 | 2
COc1cc(-c2nc3ccccn3c2/N=C/c2ccccc2)ccc1O | -2 | 2 | 3 | 1 | 0
c1ccc(CNc2nc(NCCOc3ccccc3)c3sccc3n2)cc1 | . | 95* | 59* | . | .
Cc1ccc(NS(=O)(=O)c2cccc3cccnc23)c(Cl)c1 | -10 | -33 | -3 | -1 | -1
Cc1cccc(C(CC(=O)NCc2ccco2)c2ccccc2)c1O (centres undefined) | 4 | 6 | 1 | -1 | -3
O=C(N/N=C/c1ccncc1)c1ccc(COc2cccc3cccnc23)cc1 | -20 | 40 | 7 | -1 | 0
COc1ccc(CCNC(=O)c2ccc3c(c2)NC(=O)C(CSCc2cc(C)ccc2C)N3)cc1OC (centres undefined) | -22 | . | . | -1 | -2
CCCCNC(=S)N(C)/N=C/c1ccc(OCC(=O)Nc2ccc(OC)cc2)c(OC)c1 | -13 | 58* | 16 | 1 | 2
CCOC(=O)N[C@@H](Cc1cccnc1)C(=O)N1CCC[C@H]1C(=O)NC1CCCC1 | . | -12 | 3 | . | .
CC(C)=CCCC(C)c1cc(C(=O)NCCc2ccc(O)cc2)c(N)s1 (centres undefined) | . | -1 | 40* | . | .
O=C(CC1Sc2ccccc2NC1=O)OC(C(=O)NCCc1ccccc1)c1cccnc1 (centres undefined) | -7 | 53* | 23 | 0 | -2
CC(C)(C)OC(=O)C[C@@H]1C/C=C\C[C@@H](CC(=O)N(CCO)Cc2ccccc2)C(=O)N[C@@H](c2ccccc2)COC1=O | 4 | 49* | 15 | 0 | 0
O=C(c1ccco1)N1CCN(Cc2nc3ccc([N+](=O)[O-])cc3c(=O)n2-c2ccccc2F)CC1 | -8 | 69* | 18 | 4 | 0
Cc1cccc(NS(=O)(=O)c2ccc(C(=O)NCC(c3ccccc3)N(C)C)cc2)c1C (centres undefined) | . | 28 | 43* | . | .
